{
  "source": "paper PMC8785363",
  "about": "(Leukemia, 2019)",
  "key": {"[1]": {"tested_on": "B cells from healthy donors", "test": "Toxicity toward B cells from healthy donors", "format": "cell-based, human", "settings": "n=3"}, "Human serum protein": {"tested_on": "Human serum protein", "test": "Human serum protein binding", "format": "in vitro ADME", "settings": "22 h incubation with the serum, mean ± SD, triplicate"}, "[2]": {"tested_on": "T cells from healthy donors", "test": "Toxicity toward T cells from healthy donors", "format": "cell-based, human", "settings": "n=3"}, "[3]": {"test": "Human serum protein binding", "format": "in vitro ADME", "settings": "human"}, "FBS protein": {"tested_on": "FBS protein", "test": "FBS protein binding", "format": "in vitro ADME, bovine", "settings": "22 h incubation with the serum; mean ± SD, triplicate"}, "FBS protein binding": {"test": "FBS protein binding", "format": "in vitro ADME, bovine", "settings": "bovine"}, "primary CLL cells [4]": {"tested_on": "primary CLL cells", "test": "Induction of apoptosis / cell death in primary CLL cells", "format": "cell-based, human"}, "Bcl-XL": {"tested_on": "Bcl-XL", "test": "Immunoblot of Bcl-XL protein level in CLL cells", "format": "cell-based, human", "outline": "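Primary CLL cells from patients (informed consent) exposed to test compound, then immunoblotted for Bcl-XL alongside Mcl-1, Bcl-2 and PARP. Cleaved PARP served as the apoptosis marker. Three CLL patient samples were run, and one representative blot is shown.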"}, "Mcl-1": {"tested_on": "Mcl-1", "test": "Immunoblot of Mcl-1 protein level in CLL cells", "format": "cell-based, human", "settings": "24 h"}, "Bcl-2": {"tested_on": "Bcl-2", "test": "Immunoblot of Bcl-2 protein level in CLL cells", "format": "cell-based, human", "settings": "24 h"}, "primary CLL cells [5]": {"tested_on": "primary CLL cells", "test": "Mitochondrial outer membrane permeabilization", "format": "cell-based, human", "settings": "read-out: IC50 for MOMP induction; 24 h, DiOC6(3) staining; mean ± SD in 15 CLL samples"}, "primary CLL cells [6]": {"tested_on": "primary CLL cells", "test": "Protein synthesis by [3H]leucine incorporation in primary CLL cells", "format": "cell-based, human", "settings": "primary CLL samples, 4 h after exposure"}, "[7]": {"settings": "human serum and fetal bovine serum; cited from earlier work"}},
  "data": [
    {"smiles": "CC(/C=C/C(C)=C/[C@@H]1Cc2nc(cs2)CC[C@@H](N)CC(=O)O[C@@H](C)C/C(C)=C/C=C\\C(=O)O1)=C\\CN(C)C", "note": "[Compound 3, des-methyl PatA]", "values": [
      {"measurement": "toxicity to normal B cells compared with CLL cells / PatA", "setting": "[1]", "result": "significantly lower toxicity"},
      {"measurement": "Human serum protein binding (%) Fraction Bound", "setting": "Human serum protein", "result": "86.7 ± 4.7", "unit": "%"},
      {"measurement": "Human serum protein binding (%) Recovery", "setting": "Human serum protein", "result": "54.0 ± 2.6", "unit": "%"},
      {"measurement": "toxicity to normal T cells compared with CLL cells / PatA", "setting": "[2]", "result": "significantly lower toxicity"}
    ]},
    {"smiles": "CC(/C=C/C(C)=C/[C@@H]1Cc2nc(cs2)[C@@H](C)C[C@@H](N)CC(=O)O[C@@H](C)C/C(C)=C/C=C\\C(=O)O1)=C\\CN(C)C", "note": "[PatA (1), Pateamine A, reference compound]", "values": [
      {"measurement": "recovery at 22 h", "setting": "[3]", "result": "80.4 ± 12.8", "unit": "%"},
      {"measurement": "fraction unbound at 22 h", "setting": "[3]; serum", "result": 0.026},
      {"measurement": "FBS protein binding (%) Recovery", "setting": "FBS protein", "result": "86.3 ± 4.3", "unit": "%"},
      {"measurement": "recovery at 22 h", "setting": "FBS protein binding; FBS protein binding (%) Recovery, 22 h incubation with the serum, mean ± SD, triplicate", "result": 86.2, "unit": "%"},
      {"measurement": "fraction unbound at 22 h", "setting": "FBS protein binding; serum", "result": 0.013},
      {"measurement": "IC50", "setting": "primary CLL cells [4]; Homo sapiens, CLL cell, 24 h, read-out: IC50, μM 10% FBS", "result": "0.13 ± 0.08", "unit": "µM"},
      {"measurement": "IC50", "setting": "primary CLL cells [4]; Homo sapiens, CLL cell, 24 h, read-out: IC50, μM 10% Plasma", "result": "0.12 ± 0.09", "unit": "µM"}
    ]},
    {"smiles": "CC(/C=C/C(C)=C/[C@@H]1Cc2nc(cs2)CCCCC(=O)O[C@@H](C)C/C(C)=C/C=C\\C(=O)O1)=C\\CN(C)C", "note": "[DMDA PatA (2), des-methyl, des-amino PatA]", "values": [
      {"measurement": "effect on Bcl-XL expression", "setting": "Bcl-XL", "result": "without affecting the expression"},
      {"measurement": "effect on Mcl-1 protein level", "setting": "Mcl-1", "result": "reduced levels"},
      {"measurement": "effect on Bcl-2 expression", "setting": "Bcl-2", "result": "without affecting the expression"},
      {"measurement": "IC50", "setting": "primary CLL cells [5]", "result": "4920 ± 1400", "unit": "nM"},
      {"measurement": "Human serum protein binding (%) Fraction Bound", "setting": "Human serum protein", "result": "99.6 ± 0.1", "unit": "%"},
      {"measurement": "Human serum protein binding (%) Recovery", "setting": "Human serum protein", "result": "38.1 ± 7.5", "unit": "%"},
      {"measurement": "Human serum protein binding (%) Fraction Bound", "setting": "Human serum protein; listed as DMDAPatA", "result": 99.7, "unit": "%"},
      {"measurement": "Human serum protein binding (%) Recovery", "setting": "Human serum protein; listed as DMDAPatA", "result": 31.4, "unit": "%"},
      {"measurement": "FBS protein binding (%) Fraction Bound", "setting": "FBS protein", "result": "99.1 ± 0.1", "unit": "%"},
      {"measurement": "FBS protein binding (%) Recovery", "setting": "FBS protein", "result": "78.3 ± 2.7", "unit": "%"},
      {"measurement": "inhibition of protein synthesis ([3H]leucine incorporation)", "setting": "primary CLL cells [6]", "result": "inhibited protein synthesis"},
      {"measurement": "stability in human serum compared with fetal bovine serum", "setting": "[7]", "result": "similar"},
      {"measurement": "times less potent than PatA", "setting": "primary CLL cells [4]; CLL cells in media with 10% autologous patient plasma", "result": "about 30 times"},
      {"measurement": "IC50", "setting": "primary CLL cells [4]; read-out: IC50 in one sample with 19% del11q, single CLL sample with 19% del11q", "result": 4.32, "unit": "µM"}
    ]}
  ]
}
